Measurements reported in ChEMBL document CHEMBL4041515, “Modulating hydrogen-bond basicity within the context of protein-ligand binding: A case study with thrombin inhibitors that reveals a dominating role for desolvation” (Eur J Med Chem, 2017).

molecular target: Prothrombin (Homo sapiens, UniProt P00734); test: Inhibition of thrombin (unknown origin) using CH3SO2-D-Cha-Gly-Arg-pNA.AcOH as substrate measured every 20 sec for 30 mins in presence of NaCl by UV-Visible spectrophotometric method
Summary of the method: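 Kinetic chromogenic assay at 25 ± 0.2 °C in 0.02 M Hepes, 0.154 M NaCl (Na⁺ for enzyme activation), final DMSO 6.5 %, pH 7.4 ± 0.05. Thrombin about 8-12 nM final, substrate 100 µM final, inhibitor 0.5-10× preliminary IC50. Enzyme added last to premixed substrate and inhibitor, A405 read. Rates gave dose-response IC50, then Ki via Cheng-Prusoff, and ΔG = RTlnKi.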

Row | SMILES | Ki
1 | N=C(N)c1ccc(CNC(=O)[C@@H]2CCCN2S(N)(=O)=O)cc1 | 163 µM
2 | CCN1CCC[C@H]1C(=O)NCc1ccc(C(=N)N)cc1 | 250 µM
3 | N=C(N)c1ccc(CNC(=O)[C@@H]2CCCN2S(=O)(=O)C(F)(F)F)cc1 | 7.1 µM
4 | CC(C)(C)OC(=O)N1CCC[C@H]1C(=O)NCc1ccc(C(=N)N)cc1 | 11.9 µM
5 | CC(C)(C)CC(=O)N1CCC[C@H]1C(=O)NCc1ccc(C(=N)N)cc1 | 4.2 µM
6 | CS(=O)(=O)N1CCC[C@H]1C(=O)NCc1ccc(C(=N)N)cc1 | 68 µM
7 | N=C(N)c1ccc(CNC(=O)[C@@H]2CCCN2C(=O)CF)cc1 | 44 µM

The next lines start with the values.

Row | Ki | SMILES
8 | 59 µM | N=C(N)c1ccc(CNC(=O)[C@@H]2CCCN2C(N)=O)cc1
9 | 0.72 µM | N=C(N)c1ccc(CNC(=O)[C@@H]2CCCN2C(=O)CCc2ccccc2)cc1
10 | 4 µM | N=C(N)c1ccc(CNC(=O)[C@@H]2CCCN2C(=O)OCc2ccccc2)cc1
11 | 36 µM | CC(C)(C)NC(=O)N1CCC[C@H]1C(=O)NCc1ccc(C(=N)N)cc1
12 | 68 µM | CC(=O)N1CCC[C@H]1C(=O)NCc1ccc(C(=N)N)cc1
13 | 13.5 µM | N=C(N)c1ccc(CNC(=O)[C@@H]2CCCN2C(=O)C(F)(F)F)cc1
14 | 14.5 µM | N=C(N)c1ccc(CNC(=O)[C@@H]2CCCN2C(=O)NCc2ccccc2)cc1
15 | 17.9 µM | N=C(N)c1ccc(CNC(=O)[C@@H]2CCCN2C(=O)C(F)F)cc1
